Reference: ChEMBL document CHEMBL1629494, “New amino acid esters of salicylanilides active against MDR-TB and other microbes” (Eur J Med Chem, 2010)
≈ marks a conversion by molar mass, not a printed value.

What was measured:
Aspergillus fumigatus [1] = experiment: Antifungal activity against Aspergillus fumigatus 231 after 24 hrs by broth microdilution method; type: functional; conditions: Aspergillus fumigatus, 231, 24 h
Trichosporon beigelii [2] = experiment: Antifungal activity against Trichosporon beigelii 1188 after 48 hrs by broth microdilution method; type: functional; conditions: Trichosporon beigelii, 1188, 48 h
PBMC = experiment: Cytotoxicity against human PBMC after 24 hrs by MTT assay; type: cell-based
Outline: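 Human peripheral blood mononuclear cells in RPMI-1640 with 10% fetal calf serum, 2 mM L-glutamine and gentamicin, 37 °C, 5% CO2. Seeded at 1.5–2.0 × 10⁵ cells/well. After 24 h, treated overnight in serum-free medium. Viability by MTT (2 mg/mL, 4 h); formazan dissolved in DMSO; OD540 minus OD620. Cytotoxicity % = [1 − OD treated/OD control] × 100; IC50 from dose-response curves. Four parallels, two independent experiments.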

Pichia kudriavzevii [3] = experiment: Antifungal activity against Candida krusei E28 after 48 hrs by broth microdilution method; type: functional; conditions: E28, 48 h
Aspergillus fumigatus [4] = experiment: Antifungal activity against Aspergillus fumigatus 231 after 48 hrs by broth microdilution method; type: functional; conditions: Aspergillus fumigatus, 231, 48 h
Nakaseomyces glabratus [5] = experiment: Antifungal activity against Candida glabrata 20/I after 48 hrs by broth microdilution method; type: functional
[6] = tested on: Mycobacterium tuberculosis; experiment: Antimycobacterial activity against Mycobacterium tuberculosis H37Rv 331/88 after 21 days by micromethod; type: functional; conditions: H37Rv 331/88, 504 h
Outline: (§1)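 Micromethod in Sula semisynthetic medium, with compounds added as DMSO solutions at 1000, 500, 250, 125, 62, 32, 16, 8, 4, 2, 1, 0.5, 0.25. Inoculum dilutions: H37Rv 10^-3; M. avium 330/88 10^-5; M. kansasii 235/80 10^-4; M. kansasii 6509/96 10^-5. Incubated at 37 °C, read at 14 and 21 days, and at 7 days for M. kansasii. MIC was the lowest concentration inhibiting growth.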

Mycobacterium kansasii [7] = experiment: Antimycobacterial activity against Mycobacterium kansasii 6509/96 after 7 days by micromethod; type: functional; conditions: 6509/96, 168 h; outline: as §1
[8] = tested on: Trichophyton mentagrophytes; experiment: Antifungal activity against Trichophyton mentagrophytes after 24 hrs by broth microdilution method; type: functional
Pichia kudriavzevii [9] = experiment: Antifungal activity against Candida krusei E28 after 24 hrs by broth microdilution method; type: functional; conditions: E28, 24 h
Candida tropicalis [10] = experiment: Antifungal activity against Candida tropicalis 156 after 48 hrs by broth microdilution method; type: functional; conditions: Candida tropicalis, 156, 48 h
[11] = Lipophilicity, log P of the compound; type: physicochemical; conditions: octanol/water
Mycobacterium avium [12] = experiment: Antimycobacterial activity against Mycobacterium avium; type: functional
Staphylococcus aureus [13] = experiment: Antibacterial activity against Staphylococcus aureus CCM 4516/08 after 24 hrs by broth microdilution method; type: functional; conditions: CCM 4516/08, 24 h
Outline: (§2)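 Broth microdilution following […], with twofold compound dilutions in Mueller-Hinton bouillon. Incubated 24 and 48 h at 35 °C in the dark in a humid atmosphere. MIC (IC80) was taken as ≥80% growth reduction versus control, read visually and photometrically.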

Escherichia coli [14] = experiment: Antibacterial activity against Escherichia coli CCM 4517 after 24 hrs by broth microdilution method; type: functional; conditions: CCM 4517, 24 h; outline: as §2
Staphylococcus aureus [15] = experiment: Antibacterial activity against Staphylococcus aureus CCM 4516/08 after 48 hrs by broth microdilution method; type: functional; conditions: CCM 4516/08, 48 h; outline: as §2
Mycobacterium avium [16] = experiment: Antimycobacterial activity against multidrug-resistant Mycobacterium avium 330/88 after 14 days by micromethod; type: functional; conditions: 330/88, 336 h; outline: as §1
Staphylococcus aureus [17] = experiment: Antibacterial activity against methicillin-resistant Staphylococcus aureus H5996/08 after 48 hrs by broth microdilution method; type: functional; conditions: H5996/08, 48 h; outline: as §2
[18] = tested on: Trichophyton mentagrophytes; experiment: Antifungal activity against Trichophyton mentagrophytes after 48 hrs by broth microdilution method; type: functional
Enterococcus sp. [19] = experiment: Antibacterial activity against Enterococcus sp. J14365/08 after 48 hrs by broth microdilution method; type: functional; conditions: J14365/08, 48 h; outline: as §2
Mycobacterium kansasii [20] = experiment: Antimycobacterial activity against Mycobacterium kansasii 235/80 after 14 days by micromethod; type: functional; conditions: 235/80, 336 h; outline: as §1
Mycobacterium kansasii [21] = experiment: Antimycobacterial activity against Mycobacterium kansasii 235/80 after 7 days by micromethod; type: functional; conditions: 235/80, 168 h; outline: as §1
Lichtheimia corymbifera [22] = experiment: Antifungal activity against Absidia corymbifera 272 after 24 hrs by broth microdilution method; type: functional; conditions: Lichtheimia corymbifera, 272, 24 h
Candida tropicalis [23] = experiment: Antifungal activity against Candida tropicalis 156 after 24 hrs by broth microdilution method; type: functional; conditions: Candida tropicalis, 156, 24 h
Mycobacterium kansasii [24] = experiment: Antimycobacterial activity against Mycobacterium kansasii 6509/96 after 14 days by micromethod; type: functional; conditions: 6509/96, 336 h; outline: as §1
[25] = tested on: Staphylococcus epidermidis; experiment: Antibacterial activity against Staphylococcus epidermidis H6966/08 after 48 hrs by broth microdilution method; type: functional; conditions: H6966/08, 48 h; outline: as §2
Candida albicans [26] = experiment: Antifungal activity against Candida albicans ATCC 44859 after 24 hrs by broth microdilution method; type: functional; conditions: ATCC 44859, 24 h
Klebsiella pneumoniae [27] = experiment: Antibacterial activity against Klebsiella pneumoniae D11750/08 after 24 hrs by broth microdilution method; type: functional; conditions: D11750/08, 24 h; outline: as §2
Enterococcus sp. [28] = experiment: Antibacterial activity against Enterococcus sp. J14365/08 after 24 hrs by broth microdilution method; type: functional; conditions: J14365/08, 24 h; outline: as §2
[29] = tested on: Mycobacterium tuberculosis; experiment: Antimycobacterial activity against Mycobacterium tuberculosis H37Rv 331/88 after 14 days by micromethod; type: functional; conditions: H37Rv 331/88, 336 h; outline: as §1
[30] = Selectivity index, ratio of IC50 for human PBMC to MIC for Mycobacterium tuberculosis H37Rv 331/88 after 14 days; type: functional
Outline: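 SI = PBMC IC50 (MTT cytotoxicity) divided by the MIC against the named M. tuberculosis strain. MIC taken after 14 days of incubation at 37 °C by the micromethod.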

Trichosporon beigelii [31] = experiment: Antifungal activity against Trichosporon beigelii 1188 after 24 hrs by broth microdilution method; type: functional; conditions: Trichosporon beigelii, 1188, 24 h
[32] = tested on: Staphylococcus epidermidis; experiment: Antibacterial activity against Staphylococcus epidermidis H6966/08 after 24 hrs by broth microdilution method; type: functional; conditions: H6966/08, 24 h; outline: as §2
Mycobacterium kansasii [33] = experiment: Antimycobacterial activity against Mycobacterium kansasii; type: functional
Mycobacterium avium [34] = experiment: Antimycobacterial activity against multidrug-resistant Mycobacterium avium 330/88 after 21 days by micromethod; type: functional; conditions: 330/88, 504 h; outline: as §1
Candida albicans [35] = experiment: Antifungal activity against Candida albicans ATCC 44859 after 48 hrs by broth microdilution method; type: functional; conditions: ATCC 44859, 48 h
Nakaseomyces glabratus [36] = experiment: Antifungal activity against Candida glabrata 20/I after 24 hrs by broth microdilution method; type: functional
Escherichia coli [37] = experiment: Antibacterial activity against Escherichia coli CCM 4517 after 48 hrs by broth microdilution method; type: functional; conditions: CCM 4517, 48 h; outline: as §2
Mycobacterium kansasii [38] = experiment: Antimycobacterial activity against Mycobacterium kansasii 235/80 after 21 days by micromethod; type: functional; conditions: 235/80, 504 h; outline: as §1
Klebsiella pneumoniae [39] = experiment: Antibacterial activity against Klebsiella pneumoniae D11750/08 after 48 hrs by broth microdilution method; type: functional; conditions: D11750/08, 48 h; outline: as §2
[40] = tested on: Mycobacterium tuberculosis; experiment: Antimycobacterial activity against drug-sensitive Mycobacterium tuberculosis; type: functional
Staphylococcus aureus [41] = experiment: Antibacterial activity against methicillin-resistant Staphylococcus aureus H5996/08 after 24 hrs by broth microdilution method; type: functional; conditions: H5996/08, 24 h; outline: as §2
Mycobacterium kansasii [42] = experiment: Antimycobacterial activity against Mycobacterium kansasii 6509/96 after 21 days by micromethod; type: functional; conditions: 6509/96, 504 h; outline: as §1
Lichtheimia corymbifera [43] = experiment: Antifungal activity against Absidia corymbifera 272 after 48 hrs by broth microdilution method; type: functional; conditions: Lichtheimia corymbifera, 272, 48 h

## CC(=O)N[C@@H](Cc1ccccc1)C(=O)Oc1ccc(Br)cc1C(=O)Nc1ccc(C(F)(F)F)cc1
Aspergillus fumigatus [1]
  MIC: 15.6 µM (≈ 8.58 µg/mL)
Trichosporon beigelii [2]
  MIC: 31.2 µM (≈ 17.2 µg/mL)
PBMC
  IC50: 48.7 µM
Pichia kudriavzevii [3]
  MIC: 125 µM (≈ 68.7 µg/mL)
Aspergillus fumigatus [4]
  MIC: 31.2 µM (≈ 17.2 µg/mL)
Nakaseomyces glabratus [5]
  MIC: 500 µM (≈ 275 µg/mL)
[6]
  MIC: 0.5 µM (≈ 0.275 µg/mL)
Mycobacterium kansasii [7]
  MIC: 1 µM (≈ 0.549 µg/mL)
[8]
  MIC: 3.9 µM (≈ 2.14 µg/mL)
Pichia kudriavzevii [9]
  MIC: 15.6 µM (≈ 8.58 µg/mL)
Candida tropicalis [10]
  MIC: 250 µM (≈ 137 µg/mL)
[11]
  logP: 5.19
Mycobacterium avium [12]
  MIC: 1 µM (≈ 0.549 µg/mL)
Staphylococcus aureus [13]
  MIC: 3.9 µM (≈ 2.14 µg/mL)
Escherichia coli [14]
  MIC: 250 µM (≈ 137 µg/mL)
Staphylococcus aureus [15]
  MIC: 31.2 µM (≈ 17.2 µg/mL)
Mycobacterium avium [16]
  MIC: 4 µM (≈ 2.2 µg/mL)
Staphylococcus aureus [17]
  MIC: 125 µM (≈ 68.7 µg/mL)
[18]
  MIC: 7.81 µM (≈ 4.29 µg/mL)
Enterococcus sp. [19]
  MIC: 125 µM (≈ 68.7 µg/mL)
Mycobacterium kansasii [20]
  MIC: 2 µM (≈ 1.1 µg/mL)
Mycobacterium kansasii [21]
  MIC: 0.5 µM (≈ 0.275 µg/mL)
Lichtheimia corymbifera [22]
  MIC: 7.81 µM (≈ 4.29 µg/mL)
Candida tropicalis [23]
  MIC: 125 µM (≈ 68.7 µg/mL)
Mycobacterium kansasii [24]
  MIC: 2 µM (≈ 1.1 µg/mL)
[25]
  MIC: 62.5 µM (≈ 34.3 µg/mL)
Candida albicans [26]
  MIC: 31.2 µM (≈ 17.2 µg/mL)
Klebsiella pneumoniae [27]
  MIC: > 500 µM
Enterococcus sp. [28]
  MIC: 15.6 µM (≈ 8.58 µg/mL)
[29]
  MIC: 0.25 µM (≈ 0.137 µg/mL)
[30]
  Selectivity Index: 194.8
Trichosporon beigelii [31]
  MIC: 15.6 µM (≈ 8.58 µg/mL)
[32]
  MIC: 15.6 µM (≈ 8.58 µg/mL)
Mycobacterium kansasii [33]
  MIC: 1 µM (≈ 0.549 µg/mL)
Mycobacterium avium [34]
  MIC: 4 µM (≈ 2.2 µg/mL)
Candida albicans [35]
  MIC: 500 µM (≈ 275 µg/mL)
Nakaseomyces glabratus [36]
  MIC: 125 µM (≈ 68.7 µg/mL)
Escherichia coli [37]
  MIC: 500 µM (≈ 275 µg/mL)
Mycobacterium kansasii [38]
  MIC: 2 µM (≈ 1.1 µg/mL)
Klebsiella pneumoniae [39]
  MIC: > 500 µM
[40]
  MIC: 1 µM (≈ 0.549 µg/mL)
Staphylococcus aureus [41]
  MIC: 7.81 µM (≈ 4.29 µg/mL)
Mycobacterium kansasii [42]
  MIC: 2 µM (≈ 1.1 µg/mL)
Lichtheimia corymbifera [43]
  MIC: 15.6 µM (≈ 8.58 µg/mL)
